Laboratory results from ChEMBL document CHEMBL1127019, “(S)-N-tert-butyl-3-(4-(2-methoxyphenyl)-piperazin-1-yl)-2-phenylpropanamide [(S)-WAY-100135]: a selective antagonist at presynaptic and postsynaptic 5-HT1A receptors” (J Med Chem, 1993).

Assays:
Rattus norvegicus [1] = assay: Minimum effective dose administered subcutaneously to block the effect of 8-hydroxy-DPAT; format: functional
Summary of the method: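 Rats pretreated sc with vehicle or test agent, then given 8-OH-DPAT iv 30 min later to induce the behavioral syndrome. Groups of at least 10 rats were used, and the 8-OH-DPAT ED50 was determined by the sequential up/down method.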

Rattus norvegicus [2] = assay: Decrease in hippocampal level of 5-HTat preinjection of 0.1 mg/kg, sc; format: functional, Hippocampus; conditions: route subcutaneous
[3] = biological target: Serotonin 2 (5-HT2) receptor (Rattus norvegicus) (UniProt P30994+P08909+P14842); assay: (§1) In vitro binding affinity towards the 5-hydroxytryptamine 2 receptor at 10 e-6 M; format: protein assay
Summary of the method: (§2)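 Radioligand binding in vitro. Values are mean percent inhibition at 10⁻⁶ M, from at least three experiments each run in triplicate.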

[4] = biological target: T1, 5-hydroxytryptamine receptor 1A (Rattus norvegicus, UniProt P19327); assay: In vitro binding affinity towards the 5-hydroxytryptamine 1A receptor was evaluated
T1 sequence (P19327 whole entry): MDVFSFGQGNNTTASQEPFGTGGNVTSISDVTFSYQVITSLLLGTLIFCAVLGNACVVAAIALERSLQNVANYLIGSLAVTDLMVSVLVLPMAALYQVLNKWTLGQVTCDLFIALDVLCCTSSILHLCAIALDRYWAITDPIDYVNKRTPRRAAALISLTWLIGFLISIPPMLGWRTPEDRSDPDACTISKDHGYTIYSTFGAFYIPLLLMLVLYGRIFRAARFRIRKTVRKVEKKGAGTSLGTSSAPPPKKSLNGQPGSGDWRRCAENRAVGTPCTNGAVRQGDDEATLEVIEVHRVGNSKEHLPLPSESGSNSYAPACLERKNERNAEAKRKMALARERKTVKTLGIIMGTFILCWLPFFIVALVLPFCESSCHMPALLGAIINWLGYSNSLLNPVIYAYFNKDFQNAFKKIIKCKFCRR
Summary of the method: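 Receptor binding at the 5-HT1A site, reported as IC50. Each value is the mean IC50 ± standard error of at least three experiments, each run in triplicate.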

[5] = biological target: 5-hydroxytryptamine receptor 1B (Rattus norvegicus) (UniProt P28564); assay: In vitro binding affinity towards the 5-hydroxytryptamine 1B receptor at 10 e-6 M; summary of the method: as §2
[6] = biological target: T2, 5-hydroxytryptamine receptor 2C (Rattus norvegicus) (UniProt P08909); assay: In vitro binding affinity towards the 5-hydroxytryptamine 1C receptor at 10 e-6 M; summary of the method: as §2
T2 sequence (whole entry): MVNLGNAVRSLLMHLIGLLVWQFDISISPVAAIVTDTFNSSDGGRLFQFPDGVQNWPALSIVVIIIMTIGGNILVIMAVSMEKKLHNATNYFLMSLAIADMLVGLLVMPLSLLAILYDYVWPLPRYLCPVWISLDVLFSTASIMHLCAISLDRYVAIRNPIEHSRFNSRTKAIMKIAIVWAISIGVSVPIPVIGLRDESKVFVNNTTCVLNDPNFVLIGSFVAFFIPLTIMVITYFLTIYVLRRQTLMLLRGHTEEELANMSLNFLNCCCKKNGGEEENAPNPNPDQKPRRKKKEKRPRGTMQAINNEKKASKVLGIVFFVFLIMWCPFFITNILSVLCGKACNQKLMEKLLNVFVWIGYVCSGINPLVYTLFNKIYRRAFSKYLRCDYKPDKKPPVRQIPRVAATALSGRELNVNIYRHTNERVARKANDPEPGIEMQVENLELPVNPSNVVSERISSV

[7] = biological target: T3, Adrenergic receptor alpha-1 (Rattus norvegicus, UniProt P15823+P23944+P43140); assay: In vitro binding affinity towards the anor-adrenergic alpha-1 receptor at 10 e-6 M; format: protein assay; summary of the method: as §2
T3 sequence (P15823 whole entry): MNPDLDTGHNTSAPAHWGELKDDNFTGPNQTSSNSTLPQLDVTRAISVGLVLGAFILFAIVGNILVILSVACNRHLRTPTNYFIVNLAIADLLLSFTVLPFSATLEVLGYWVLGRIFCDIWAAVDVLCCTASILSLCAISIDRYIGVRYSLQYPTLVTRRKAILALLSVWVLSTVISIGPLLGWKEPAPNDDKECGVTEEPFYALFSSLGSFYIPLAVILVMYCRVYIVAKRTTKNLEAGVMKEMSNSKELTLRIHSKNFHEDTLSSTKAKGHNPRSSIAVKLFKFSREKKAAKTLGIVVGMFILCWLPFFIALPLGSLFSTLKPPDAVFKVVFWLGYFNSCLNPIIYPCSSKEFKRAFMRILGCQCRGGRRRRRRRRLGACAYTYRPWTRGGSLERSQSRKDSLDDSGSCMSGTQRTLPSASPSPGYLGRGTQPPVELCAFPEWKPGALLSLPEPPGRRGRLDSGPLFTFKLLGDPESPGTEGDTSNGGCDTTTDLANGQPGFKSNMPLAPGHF
T3 sequence (P23944 whole entry): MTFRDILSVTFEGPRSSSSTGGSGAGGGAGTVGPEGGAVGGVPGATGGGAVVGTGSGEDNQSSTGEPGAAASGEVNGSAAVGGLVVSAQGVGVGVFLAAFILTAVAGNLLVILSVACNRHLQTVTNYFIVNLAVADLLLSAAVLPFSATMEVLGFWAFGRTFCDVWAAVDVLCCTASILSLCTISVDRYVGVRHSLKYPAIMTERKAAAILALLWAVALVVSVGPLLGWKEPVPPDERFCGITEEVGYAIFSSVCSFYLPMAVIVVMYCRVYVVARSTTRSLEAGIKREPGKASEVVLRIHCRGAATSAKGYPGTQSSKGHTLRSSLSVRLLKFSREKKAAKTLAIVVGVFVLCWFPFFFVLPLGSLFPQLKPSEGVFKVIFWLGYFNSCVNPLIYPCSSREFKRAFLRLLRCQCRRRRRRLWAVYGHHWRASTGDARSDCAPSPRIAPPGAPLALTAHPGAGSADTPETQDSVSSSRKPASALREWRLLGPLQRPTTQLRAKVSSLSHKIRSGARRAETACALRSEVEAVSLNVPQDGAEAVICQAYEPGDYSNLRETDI
T3 sequence (P43140 whole entry): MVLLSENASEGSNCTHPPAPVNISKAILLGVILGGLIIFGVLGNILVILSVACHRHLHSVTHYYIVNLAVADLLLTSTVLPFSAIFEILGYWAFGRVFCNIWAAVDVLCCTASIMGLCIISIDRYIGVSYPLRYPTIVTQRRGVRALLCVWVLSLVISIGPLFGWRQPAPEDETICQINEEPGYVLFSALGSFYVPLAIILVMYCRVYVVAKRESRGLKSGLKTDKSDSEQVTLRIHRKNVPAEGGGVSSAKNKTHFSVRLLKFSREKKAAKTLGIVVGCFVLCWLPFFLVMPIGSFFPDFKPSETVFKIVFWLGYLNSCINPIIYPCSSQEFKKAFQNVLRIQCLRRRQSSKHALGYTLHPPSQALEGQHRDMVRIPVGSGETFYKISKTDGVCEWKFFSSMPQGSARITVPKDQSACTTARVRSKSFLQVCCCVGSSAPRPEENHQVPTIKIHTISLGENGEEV

[8] = biological target: Adrenergic receptor beta (Rattus norvegicus) (UniProt P18090+P10608+P26255); assay: (§3) In vitro binding affinity towards the noradrenergic beta receptor at 10 e-6 M; format: protein assay
Summary of the method: (§4)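 Radioligand binding at the receptor site, run at 10⁻⁶ M. Reported as mean percent inhibition from at least three experiments, each performed in triplicate.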

[9] = biological target: D(2) dopamine receptor (Rattus norvegicus) (UniProt P61169); assay: In vitro binding affinity towards the dopamine receptor D2 at 10 e-6 M; summary of the method: as §2
[10] = biological target: Adrenergic receptor alpha-2 (Rattus norvegicus) (UniProt P22086+P19328+P22909); assay: In vitro binding affinity towards the noradrenergic alpha-2 receptor at 10 e-6 M; format: protein assay; summary of the method: as §2
[11] = biological target: D(1A) dopamine receptor (Rattus norvegicus) (UniProt P18901); assay: In vitro binding affinity towards the dopamine receptor D1 at 10 e-6 M; summary of the method: as §2
[12] = biological target: T3, Adrenergic receptor alpha-1; assay: In vitro binding affinity towards the alpha-1 receptor at 10 e-6 M; format: protein assay; summary of the method: as §2
[13] = biological target: Serotonin 2 (5-HT2) receptor (Rattus norvegicus, UniProt P30994+P08909+P14842); assay: as §1; format: protein assay; summary of the method: as §2
[14] = biological target: T3, Adrenergic receptor alpha-1; assay: In vitro binding affinity towards the noradrenergic alpha-1 receptor at 10 e-6 M; format: protein assay; summary of the method: as §2
Rattus norvegicus [15] = assay: Decrease in hippocampal level of 5-HT at preinjection of 5 mg/kg, sc; format: functional, Hippocampus; conditions: route subcutaneous
Summary of the method: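 Microdialysis in conscious, freely moving rats. Test agent given sc, and extracellular 5-HT measured in hippocampus for up to 2.5 h after dosing. Values expressed as % of preinjection control levels.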

Adrenergic receptor beta = Adrenergic receptor beta (Rattus norvegicus, UniProt P18090+P10608+P26255); assay: as §3; format: protein assay; summary of the method: as §4
Rattus norvegicus [16] = assay: Decrease in hippocampal level of 5-HT at preinjection of 1 mg/kg, sc; format: functional, Hippocampus; conditions: route subcutaneous

Chain of 5-hydroxytryptamine receptor 1B (Rattus norvegicus) (P28564 whole entry): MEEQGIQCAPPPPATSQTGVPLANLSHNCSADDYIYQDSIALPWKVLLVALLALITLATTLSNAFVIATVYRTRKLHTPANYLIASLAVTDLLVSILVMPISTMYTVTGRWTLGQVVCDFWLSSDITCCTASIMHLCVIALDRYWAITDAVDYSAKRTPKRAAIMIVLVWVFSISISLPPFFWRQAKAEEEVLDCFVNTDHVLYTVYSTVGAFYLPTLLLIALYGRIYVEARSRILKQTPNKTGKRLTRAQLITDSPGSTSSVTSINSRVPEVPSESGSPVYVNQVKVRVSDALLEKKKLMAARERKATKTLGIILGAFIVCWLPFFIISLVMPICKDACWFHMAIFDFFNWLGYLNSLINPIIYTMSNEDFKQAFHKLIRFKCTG
Chain of D(1A) dopamine receptor (Rattus norvegicus) (P18901 whole entry): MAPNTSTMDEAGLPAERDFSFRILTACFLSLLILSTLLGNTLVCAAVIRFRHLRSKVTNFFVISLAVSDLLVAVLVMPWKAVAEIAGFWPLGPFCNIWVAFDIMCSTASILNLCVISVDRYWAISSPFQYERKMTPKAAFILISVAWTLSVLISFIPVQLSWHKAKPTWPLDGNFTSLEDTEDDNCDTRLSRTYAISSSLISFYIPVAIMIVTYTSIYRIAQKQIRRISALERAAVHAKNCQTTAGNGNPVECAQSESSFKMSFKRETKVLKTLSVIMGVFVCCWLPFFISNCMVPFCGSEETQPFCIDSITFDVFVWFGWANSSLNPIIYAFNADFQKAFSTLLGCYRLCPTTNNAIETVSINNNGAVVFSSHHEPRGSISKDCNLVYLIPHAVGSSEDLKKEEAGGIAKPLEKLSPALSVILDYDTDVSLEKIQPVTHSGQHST
Chain of D(2) dopamine receptor (Rattus norvegicus) (P61169 whole entry): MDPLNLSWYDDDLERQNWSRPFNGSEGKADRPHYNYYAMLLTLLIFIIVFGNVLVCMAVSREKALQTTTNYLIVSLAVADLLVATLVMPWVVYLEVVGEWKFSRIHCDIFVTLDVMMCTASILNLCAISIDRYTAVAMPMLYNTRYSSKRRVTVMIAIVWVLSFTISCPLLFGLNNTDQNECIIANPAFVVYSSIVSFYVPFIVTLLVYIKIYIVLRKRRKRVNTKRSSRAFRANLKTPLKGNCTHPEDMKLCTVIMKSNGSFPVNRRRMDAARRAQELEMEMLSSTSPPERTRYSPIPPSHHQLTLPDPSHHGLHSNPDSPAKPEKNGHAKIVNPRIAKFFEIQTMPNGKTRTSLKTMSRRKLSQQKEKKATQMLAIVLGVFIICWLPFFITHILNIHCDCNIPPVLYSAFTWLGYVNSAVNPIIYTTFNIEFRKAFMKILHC
Chain of Serotonin 2 (5-HT2) receptor (Rattus norvegicus) (P14842 whole entry, looked up, one chain of several): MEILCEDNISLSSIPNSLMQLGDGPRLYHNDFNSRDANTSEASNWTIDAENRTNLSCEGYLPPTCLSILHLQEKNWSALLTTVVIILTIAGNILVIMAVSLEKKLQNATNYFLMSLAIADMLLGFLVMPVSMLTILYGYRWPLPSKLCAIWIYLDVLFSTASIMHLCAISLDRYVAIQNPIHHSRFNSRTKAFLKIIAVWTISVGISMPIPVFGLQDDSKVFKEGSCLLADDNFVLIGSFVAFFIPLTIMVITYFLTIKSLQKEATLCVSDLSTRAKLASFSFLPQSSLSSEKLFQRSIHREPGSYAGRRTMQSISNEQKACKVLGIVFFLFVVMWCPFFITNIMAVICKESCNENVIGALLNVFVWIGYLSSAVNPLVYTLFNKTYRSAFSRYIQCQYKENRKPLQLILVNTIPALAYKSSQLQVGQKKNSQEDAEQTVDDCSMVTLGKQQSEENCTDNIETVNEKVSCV
Chain of Serotonin 2 (5-HT2) receptor (Rattus norvegicus) (P30994 whole entry, looked up, one chain of several): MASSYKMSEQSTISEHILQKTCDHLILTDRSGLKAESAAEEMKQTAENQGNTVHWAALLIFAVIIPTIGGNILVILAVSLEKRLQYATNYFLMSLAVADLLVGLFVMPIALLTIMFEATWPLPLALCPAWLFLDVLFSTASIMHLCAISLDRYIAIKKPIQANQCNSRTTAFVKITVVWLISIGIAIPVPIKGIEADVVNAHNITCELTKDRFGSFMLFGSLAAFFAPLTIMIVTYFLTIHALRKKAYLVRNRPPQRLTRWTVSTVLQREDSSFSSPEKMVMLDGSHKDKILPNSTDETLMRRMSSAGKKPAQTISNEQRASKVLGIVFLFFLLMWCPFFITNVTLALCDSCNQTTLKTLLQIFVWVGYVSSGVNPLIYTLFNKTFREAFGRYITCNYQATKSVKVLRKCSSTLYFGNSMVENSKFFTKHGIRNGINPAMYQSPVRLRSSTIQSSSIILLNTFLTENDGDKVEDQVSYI

SMILES | IC50 [4] | inhibition [5] | inhibition [6] | inhibition [8] | inhibition [9] | inhibition [10] | inhibition [11] | other results
COc1ccccc1N1CCN(C[C@@H](C(=O)NC(C)(C)C)c2ccccc2)CC1 (stereo in doubt; (R)-5) |  |  |  |  |  |  |  | MED (Rattus norvegicus [1]): 10 mg/kg
CCCN(CCC)C1CCc2cccc(O)c2C1 (centres undefined) [8-OH-DPAT] |  |  |  |  |  |  |  | Decrease (Rattus norvegicus [2]): 19.2%
COc1ccccc1N1CCN(CC(C(=O)NC(C)(C)C)c2ccccc2)CC1 (centres undefined) | 33.9 nM | 27% | 37% | 20% | 14% | 10% | 20% | inhibition [3]: 37%; IC50 [7]: 1491 nM; minimal effective dose (Rattus norvegicus [1]; Rattus norvegicus, sc, read-out: MED): 3 mg/kg
COc1ccccc1N1CCN(C[C@@H](C(=O)NC(C)(C)C)c2ccccc2)CC1 (stereo in doubt; (S)-5) |  |  |  |  |  |  |  | MED (Rattus norvegicus [1]): 1 mg/kg
COc1ccccc1N1CCN(C[C@@H](C(=O)NC(C)(C)C)c2ccccc2)CC1 [listing 1 of 2 here] |  | 22% | 50% | 12% | 20% | 11% | 22% | 
COc1ccccc1N1CCN(C[C@@H](C(=O)NC(C)(C)C)c2ccccc2)CC1 [listing 2 of 2 here] | 15.5 nM |  |  |  |  |  |  | IC50 [12]: 1878 nM; IC50 [13]: 1393 nM
COc1ccccc1N1CCN(C[C@H](C(=O)NC(C)(C)C)c2ccccc2)CC1 | 437 nM | 21% | 14% | 7% | 4% | 7% | 2% | inhibition [3]: 13%; IC50 [14]: 2781 nM
COc1ccccc1N1CCN(CCN2C(=O)CC3(CCCC3)CC2=O)CC1.Cl.Cl |  |  |  |  |  |  |  | Decrease (Rattus norvegicus [15]): 37.6%
O=C1CC2(CCCC2)CC(=O)N1CCCCN1CCN(c2ncccn2)CC1 [BUSPIRONE] |  |  |  |  |  |  |  | IC50 (Adrenergic receptor beta): > 1000 nM; Decrease (Rattus norvegicus [16]): 39.9%
